Experiments:
[1] = Chemical stability assessed as formation of compound 2 in pH 7.4 phosphate buffer in presence of 5 mM GSH for 60 mins at 37 degC at 10 uM by UV chromatography; type: physicochemical; conditions: pH 7.4, 1 h
Summary of the method: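 Test compound at 10 µM in 0.1 M phosphate buffer, pH 7.4, with or without 5 mM GSH, 60 min at 37 °C in a shaking water bath open to air. Stopped with ice-cold acetonitrile containing 0.1% formic acid, then centrifuged. Supernatant analyzed by LC–MS/MS and UV (300 nm) on a C18 column with an ammonium formate/acetonitrile gradient.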

Liver microsomes [2] = assay: Metabolic stability in human liver microsomes assessed as formation of compound at 10 uM in presence of 5 mM GSH and 1.3 mM NADPH by UV chromatography; type: ADME, Microsome
Summary of the method: (§1)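 Test compound at 10 µM with 5 mM GSH in human liver microsomes (NADPH-supplemented or not), human liver cytosol, or human placental GST. Incubated 60 min at 37 °C in a shaking water bath open to air; microsomal and cytosolic reactions started by adding the matrix. Controls lacked NADPH and/or GSH. Quenched with ice-cold acetonitrile containing 0.1% formic acid, then centrifuged. Supernatant analyzed by LC–MS/MS with UV detection at 300 nm.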

[3] = Metabolic stability in human liver cytosol assessed as formation of compound at 10 uM in presence of 5 mM GSH and 1.3 mM NADPH by UV chromatography; type: ADME; summary of the method: as §1
[4] = Metabolic stability in presence of human placental GST assessed as formation of compound at 10 uM in presence of 5 mM GSH and 1.3 mM NADPH by UV chromatography; type: ADME; summary of the method: as §1
Liver microsomes [5] = assay: Metabolic stability in human liver microsomes assessed as formation of compound at 10 uM in presence of 5 mM GSH and in absence of NADPH by UV chromatography; type: ADME, Microsome; summary of the method: as §1

| Structure (SMILES) | Stability [1] | Stability (Liver microsomes [2]) | Stability [3] | Stability [4] | Stability (Liver microsomes [5]) |
| --- | --- | --- | --- | --- | --- |
| Cc1cnc(NC(=O)[C@H](CC2CCCC2)n2cccc(S(C)(=O)=O)c2=O)cn1 | Stable | Stable | Stable | Stable | Stable |
| Cc1cnc(NC(=O)[C@H](CC2CCCC2)n2cc(S(C)(=O)=O)ccc2=O)cn1 | Stable | Stable | Stable | Stable | Stable |
| Cc1cnc(NC(=O)[C@H](CC2CCCC2)n2ccc(S(C)(=O)=O)cc2=O)cn1 | Unstable | Unstable | Unstable | Unstable | Unstable |
| Cc1cnc(NC(=O)[C@H](CC2CCCC2)n2ccc(Br)cc2=O)cn1 | Stable | Stable | Unstable | Unstable | Stable |
| Cc1cnc(NC(=O)[C@H](CC2CCCC2)n2ccccc2=O)cn1 | Stable | Stable | Stable | Stable | Stable |

From ChEMBL document CHEMBL1268876, “Intrinsic electrophilicity of the 4-methylsulfonyl-2-pyridone scaffold in glucokinase activators: role of glutathione-S-transferases and in vivo quantitation of a glutathione conjugate in rats” (Bioorg Med Chem Lett, 2010)
